H69AR inhibit = proliferation blockers of H69AR lung cancer cells, primary screen, cell-based, human, 86K library; 6% of 85,000 active; H69AR lung tumor viability, ATP luminescence, 72 h; active compounds read low; viability, % at 10 µM;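 active = viability at or below 40%; inactive = viability above 40%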;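 also: multidrug resistant small cell line overexpressing MRP-1 efflux transporter; 100% = mean luminescence of untreated control wells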
HUVEC prolif 384 = inhibitors of HUVEC proliferation, primary screen, cell-based, 384-well; CellTiter-Glo luminescence, 72 h; active compounds read low; viability, % at 10 µM (by protocol); 1.1% of 86,000 active;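 active = viability at or below 30%; inactive = viability above 30%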;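 also: 100% = median luminescence of DMSO-only cell control wells on each plate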
HCT116 PTEN-null = growth suppression of PTEN-null HCT116, primary screen, cell-based, CellTiter-Glo | HCT116 PTEN-null viability, 60 h; active compounds read low | viability, % at 10 µM | 1.2% of 140,000 active | AID 827, 2007;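 active = viability at or below a set limit, 4 SD under the median of all tested compounds, cut at about 3.7% in these data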;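 also: PTEN knockout HCT116 line with beta catenin targeted HCT116 as companion control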
bCat KO growth = primary screen for growth suppressors in beta-catenin knockout HCT116 cells (colon tumor, human); HCT116 beta-catenin knockout viability, CellTiter-Glo, 60 h; active compounds read low; viability, % at 10 µM; 1.5% of 140,000 active; AID 818, 2007;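 active = viability at or under a set limit, the compound median less 4 SD, cut at about 6% in these data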;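 also: 0% = Hyamine 1622 control at 20 µM and 100% = untreated cell control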
Fibroblast inh = antiproliferative effect on LL 47 fibroblasts – human, LL 47 cells, CellTiter-Glo luminescence, primary screen. viability, % at 10 µM. LL 47 human lung fibroblast viability, ATP luminescence; active compounds read low. 1.1% of 85,000 active;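 active = viability at or below 50% in the single dose screen; inactive = viability above 50%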;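 also: compound exposure lasted 72 h before the ATP readout; 100% = median luminescence of untreated cell-only wells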
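Signal: luminescent ATP detection, CellTiter-Glo; assay system: LL 47 human lung fibroblasts; input: 1,150 cells/well; incubation: overnight cell rest, 72 h compound treatment at 37 °C; measure: % viability versus median cells-only luminescence; medium: IMEM growth medium with 15% fetal bovine serum; dosing: compound addition at 0.1% DMSO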
* marks the source's active call; other numbers are inactive results; x = no result shown. The sample as a whole holds a higher share of hits than the screen did.

SMILES	H69AR inhibit	HUVEC prolif 384	HCT116 PTEN-null	bCat KO growth	Fibroblast inh
CC(=O)Nc1ccccc1/C=C/c1ccc2c(C)cc(C)c(O)c2n1	x	x	3.3*	11.8	x
c1ccc(-c2cn3nc(-c4ccccc4)sc3n2)cc1	60.8	69.3	x	x	80.1
CCCN(c1nc(C)cc(OC)n1)S(=O)(=O)c1ccccc1	89.6	91.1	91.0	90.7	98.4
COc1ccc(S(=O)(=O)NCC(=O)N(CC(=O)NCC2CCCO2)c2ccccc2C)cc1 (centres undefined)	94.0	104.0	108.4	91.0	102.8
Cc1ccc(-c2nnc(N3CCN(C(=O)c4ccco4)CC3)c3ccccc23)cc1	53.7	79.8	49.3	53.4	84.2
Cn1cc(SCC(=O)O)c2ccccc21	72.1	97.2	106.1	90.2	101.1
CCOC(=O)N1CCC(NC(=O)c2cc(C)c3c(C)nn(-c4ccccc4)c3n2)CC1	21.8*	85.3	103.6	100.2	95.3
CC(=O)Oc1c(C)cc(O)c2ccccc12	0.5*	104.8	36.9	34.9	103.6
O=C(/C=C/c1ccccc1)/C=C/c1ccccc1	x	x	0.7*	0.8*	x
O=C(O)C1CCCCC1C(=O)Nc1cccc2ccccc12 (centres undefined)	83.1	92.0	94.5	90.9	108.0
O=C(CSc1nnc(COc2ccc(Cl)cc2)o1)OC1CCCCC1	101.9	110.9	88.7	87.0	101.3
COc1ccc(N2C(N)=C(C#N)C(c3cccnc3)C3=C2CC(C)(C)CC3=O)cc1 (centres undefined)	17.7*	65.4	67.3	68.7	80.2
Cc1ccc(C2C(C#N)=C(N)Oc3c2sc2ccccc32)o1 (centres undefined)	12.7*	41.2	72.4	68.7	57.7
COc1ccc(C(=O)c2ccc(Cl)cc2)c2ccccc12	17.1*	65.2	72.5	71.7	93.8
Cc1ccccc1OCc1nc(-c2ccc(NC(=O)c3ccc4c(c3)OCO4)cc2)no1	16.5*	31.2	45.6	60.6	29.9*
Cc1ccc(C(=O)Oc2oc(-c3ccco3)nc2C=Nc2ccc(Cl)cc2)cc1	49.6	68.8	101.5	96.5	99.5
Cc1cc(/C=C2/SC(=O)NC2=O)c(C)n1-c1ccc(N2CCOCC2)cc1	x	x	72.9	79.2	x
CCCc1nc2oc3c(N4CCNCC4)ncnc3c2c2c1CCCC2	7.0*	66.9	x	x	84.0
COc1cc(Nc2cc(C)nc3ncnn23)cc(OC)c1	79.9	85.5	67.3	86.5	101.0
CCC1(c2ccc(F)cc2)NC(=O)N(CC(=O)Nc2ccc(-c3nc4ccc(C)cc4s3)cc2)C1=O (centres undefined)	x	x	1.3*	1.1*	x
N#C/C(=C\c1ccc(Sc2nc3ccccc3[nH]2)o1)c1ccccc1	32.6*	53.1	68.4	60.9	87.5
CCCOc1ccc(C2/C(=C(\O)c3c(C)[nH]c(C(=O)OC)c3C)C(=O)C(=O)N2CCN(C)C)cc1 (centres undefined)	93.7	104.5	78.4	80.9	104.7
CCOC(=O)Cc1c(C)nc2c(-c3ccc(Cl)cc3)c[nH]n2c1=O	22.7*	57.1	55.1	62.2	x
CCCCCn1c(SCC#N)nc2cc(C(=O)NC3CCCCC3)ccc2c1=O	53.4	67.1	x	x	47.7*
Cc1[nH]c2c(Cl)cccc2c(=O)c1CN1CCCC1	x	x	92.3	87.1	x
SMILES	H69AR inhibit	HUVEC prolif 384	HCT116 PTEN-null	bCat KO growth	Fibroblast inh
C/C(=N\Nc1nc(C)cc(=O)[nH]1)C1CC1	x	x	100.1	95.4	x
N#C/C(=C/c1ccc(N2CCCCCC2)o1)c1ccc(F)cc1	2.8*	56.4	32.5	46.0	11.2*
CCOc1ccc(-c2cc(C(=O)N3CCN(c4ccccn4)CC3)c3ccccc3n2)cc1	18.4*	52.2	21.6	20.1	56.9
COc1cccc(NC(=O)COC(=O)c2cccnc2)c1	98.5	89.6	101.6	95.8	102.7
Cc1ccc(-c2nnn(CC(=O)N(CC(=O)NC3CCCC3)c3ccc(F)c(Cl)c3)n2)o1	7.8*	52.5	62.9	72.5	83.1
COCCNCC(=O)NCC12CC3CC(CC(C3)C1)C2	91.4	84.5	90.1	90.2	97.1
O=C(N/N=C/C=C/c1ccccc1)C1CC1c1ccccc1 (centres undefined)	26.1*	89.6	94.2	89.8	74.0
COC(=O)c1cc(=O)nc2sccn12	83.9	96.6	102.2	100.9	104.0
COc1ccc(/C=C/C(=O)c2ccc3c(c2)OCCO3)cc1[N+](=O)[O-]	x	x	46.1	52.4	x
O=C(O)c1ccccc1C(=O)N(Cc1ccccc1)Cc1ccccc1	94.5	90.5	106.5	94.6	97.1
CCc1ccc2[nH]c(=O)c(C(c3nnnn3CC3CCCO3)N3CCCc4ccccc43)cc2c1 (centres undefined)	20.2*	89.2	84.4	87.2	95.4
CCCSc1nsc(SCCC)c1C#N	93.9	90.1	100.9	96.9	93.9
CCOC(=O)CSc1nc2cc(OCC)ccc2cc1C#N	31.1*	62.8	87.1	92.2	102.2
CC(C)N1CCc2c(sc(NC(=O)c3ccc(S(=O)(=O)N4CCOCC4)cc3)c2C#N)C1	97.7	69.1	83.7	78.6	85.0
CC1=CC(C)(C)Nc2ccc(OC(=O)C(C)N3C(=O)c4ccccc4C3=O)cc21 (centres undefined)	x	x	1.3*	2.0*	x
CCc1nnc(NC(=O)CSc2nnc3c(C)cc4c(C)ccc(C)c4n23)s1	x	x	30.3	27.5	x
COc1ccccc1N1CCN(C2CCN(C(=O)c3cccs3)CC2)CC1	91.5	92.7	90.7	84.8	101.6
CN(C)C(=O)C(CCN1CCC(O)(c2ccc(Cl)cc2)CC1)(c1ccccc1)c1ccccc1	x	x	14.5	15.8	x
COCCOC(=O)c1[nH]c2c(c1C)C(=O)CC(c1ccco1)C2 (centres undefined)	26.1*	44.8	19.2	17.2	53.2
COc1ccc(C(=O)Nc2cc(C)on2)cc1	90.0	94.7	99.5	86.7	97.3
COC(=O)C(O)(NC(=O)NC(C)=O)C(F)(F)F (centres undefined)	95.3	101.2	102.2	108.8	106.5
COc1cc2c(cc1OC)C(CC#N)=NC(C)(C)C2	95.8	107.8	94.0	89.7	90.3
CCn1c(=O)c(C(=O)Nc2ccsc2C(=O)OC)c(O)c2ccccc21	x	x	4.8	4.7*	x
CCCn1c(SCC(=O)c2ccc3c(c2)NC(=O)CO3)nc2ccccc21	x	x	27.9	4.6*	x
COc1ccc(OC)c(NC(=O)CSc2nnnn2-c2ccccc2F)c1	87.5	93.8	99.7	102.2	99.6
SMILES	H69AR inhibit	HUVEC prolif 384	HCT116 PTEN-null	bCat KO growth	Fibroblast inh
O=C(Oc1ccc(Cl)c2cccnc12)c1cccc([N+](=O)[O-])c1	x	x	22.5	26.2	x
CN(C)CCCN(C(=O)c1cc2ccccc2oc1=O)c1nc2c(F)cccc2s1	x	x	113.5	94.8	x
O=C(CSc1nnc(-c2ccc(Cl)cc2)o1)N1CCN(c2ccccc2)CC1	88.8	98.1	x	x	103.5
O=C(Nc1ccc2snnc2c1)Nc1cccc2ccccc12	9.3*	60.2	4.4	8.9	92.3
Cc1ccnc2nc(C(=O)Nc3cc(Cl)ccc3N3CCOCC3)nn12	x	x	80.7	74.5	x
O=C(NCCc1ccccc1)c1cccc([N+](=O)[O-])c1	x	x	97.5	87.2	x
